Experimental data reported in publication PMC4227816 (Journal of the American Chemical Society, 2014).
Structures can show the parent of a compound that is named as a salt.

System: HIV-1RF challenged T-lymphoblastic CEM-SS cells
Assay: XTT anti-HIV-1 cytopathicity assay in CEM-SS cells
Format: cell-based
Summary of the method: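 CEM-SS cells grown in phenol red-free RPMI 1640 with 5% FBS, 2 mM L-glutamine and 50 μg/mL gentamicin. Washed log-phase cells seeded at 5 × 10^3 per well with serial dilutions of compound in DMSO. HIV-1RF diluted to give 80–90% cell kill at 6 days, with parallel uninfected wells for toxicity. Incubated 6 days at 37 °C, viability read by XTT, in triplicate.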

SMILES: CC(=O)c1ccc2c(c1)N(CCCN(C)C)c1ccccc1S2 [Acepromazine maleate]
- protective effect against HIV-1-induced cytopathicity (in words): not protective
